# Measured values: ChEMBL document CHEMBL1131066, “2-Substituted aminopyrido[2,3-d]pyrimidin-7(8H)-ones. structure-activity relationships against selected tyrosine kinases and in vitro and in vivo anticancer activity” (J Med Chem, 1998)
# pIC50: −log10 of the molar value.
# Experiments:
# A-431 [1] = test: Ratio of treated and control A431 cell tumor mass in mice at 5 mg/kg peroral dose, days 7-21 administration; format: functional, Mus musculus; details: route oral
# Method in brief: (§1)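 Nude mice (NCr nu/nu), 6–8 per group, 18–22 g, tumor fragments implanted in right axilla on day 0 (A431, C6, MCF-7, or NIH3T3 carrying human PDGF receptor), dosed by average cage weight; vehicle 50 mM sodium lactate buffer pH 4.0 unless suspended in 0.5% methyl cellulose. %T/C = median treated/median control tumor mass ×100, last therapy day.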
# A-431 [2] = test: Difference in days for treated (T) and control (C) A431 cell tumors to reach 750 mg in mice at 5 mg/kg peroral dose, days 7-21 administration; format: functional, Mus musculus; details: route oral
# Method in brief: (§2)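 Nude mice (NCr nu/nu), 18–22 g, 6–8 per group, randomized and implanted with serially passaged tumor fragments in the right axilla on day 0. Dosed by average cage weight. Vehicle was 50 mM sodium lactate buffer, pH 4.0, or a 0.5% methyl cellulose suspension for one compound. Cisplatin was given in saline. T − C is the difference in days for treated and control tumors to reach 750 mg.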
# A-431 [3] = test: Net reduction in tumor burden between first and last treatments of A431 cell tumors in mice at 5 mg/kg peroral dose, days 7-21 administration; format: functional, Mus musculus; details: route oral
# Method in brief: (§3)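 NCr nu/nu nude mice (18–22 g, 6–8 per group, randomized) had tumor fragments, kept by serial passage in nude mice, implanted in the right axilla on day 0. Mice were dosed by average cage weight on the listed days, over a range from toxic to ineffective doses. Vehicle was 50 mM sodium lactate pH 4.0 or 0.5% methyl cellulose suspension. Net log cell kill was taken between first and last treatments.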
# A-431 [4] = test: Weight change of A431 cell tumors in mice at 5 mg/kg peroral dose, days 7-21 administration; format: functional, Mus musculus; details: route oral
# Method in brief: (§4)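 Tumor-bearing nude mice (NCr nu/nu, 18–22 g, 6–8 per group) were implanted in the right axilla with tumor fragments on day 0 and dosed by average cage weight. Vehicle was 50 mM sodium lactate pH 4.0, or 0.5% methyl cellulose suspension; cisplatin was given in saline. Host body weight change is given as the maximum treatment-related weight loss.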
# C6 [5] = test: Net reduction in tumor burden between first and last treatments of C6 glioma cell tumors in mice at 10 mg/kg peroral dose, days 1-15 administration; format: functional, Mus musculus; details: route oral; method in brief: as §3
# C6 [6] = test: Weight change of C6 glioma tumor cells in mice at 10 mg/kg peroral dose, days 1-15 administration; format: functional, Mus musculus; details: route oral; method in brief: as §4
# C6 [7] = test: C6 cell growth in soft agar with discontinued treatment; format: functional, cell-based, Rattus norvegicus; details: Rattus norvegicus, C6
# Method in brief: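 C6 rat glioma cells given 3-day exposure to a concentration series, then washed free of inhibitor and plated in drug-free soft agar; colonies stained and counted after two weeks. IC50; mean of two experiments, each in duplicate.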
# C6 [8] = test: C6 cell growth in soft agar with continuous treatment; format: functional, cell-based, Rattus norvegicus; details: Rattus norvegicus, C6
# Method in brief: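 C6 rat glioma cells (F10 Ham's with 15% horse serum, 2.5% fetal calf serum) exposed 3 days to a concentration series, then plated in soft agar with compound still present at the same concentration; colonies stained and counted after two weeks. IC50; mean of two experiments, each in duplicate.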
# C6 [9] = test: Inhibition of C6 cell proliferation in sulforhodamine B assay; format: functional, cell-based, Rattus norvegicus; details: Rattus norvegicus, C6
# Method in brief: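 C6 rat glioma cells (F10 Ham's, 15% horse serum, 2.5% fetal calf serum) seeded and allowed 24 h to attach, then given serial 2-fold compound dilutions; 4 d at 37 °C, 5% CO2; growth read by sulforhodamine B staining. IC50; mean of two experiments, each in triplicate.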
# [10] = target: Platelet-derived growth factor receptor (PDGFr) (Rattus norvegicus, UniProt P20786+Q05030); test: Inhibition of PDGF-induced autophosphorylation of PDGF-R in C6 cells
# C6 [11] = test: Ratio of treated and control C6 glioma cell tumor mass in mice at 10 mg/kg peroral dose, days 1-15 administration; format: functional, Mus musculus; details: route oral; method in brief: as §1
# C6 [12] = test: Difference in days for treated (T) and control (C) C6 glioma cell tumors to reach 750 mg in mice at 10 mg/kg peroral dose, days 1-15 administration; format: functional, Mus musculus; details: route oral; method in brief: as §2
# COLO 205 [13] = test: Ratio of treated and control COLO 205 cell tumor mass in mice at […] peroral dose, days 9-23 administration; format: functional, Mus musculus; details: route oral
# COLO 205 [14] = test: Difference in days for treated (T)and control (C) COLO 205 cell tumors to reach 750 mg in mice at […] peroral dose, days 9-23 administration; format: functional, Mus musculus; details: route oral
# COLO 205 [15] = test: Weight change of COLO 205 cell tumors in mice at […] peroral dose, days 9-23 administration; format: functional, organism-based; design: dose 8.9 mg/kg; details: Mus musculus
# [16] = target: T1, Fibroblast growth factor receptor 1 (Homo sapiens, UniProt P11362); test: Inhibition of fibroblast growth factor receptor (FGFr)
# T1 sequence (P11362 whole entry): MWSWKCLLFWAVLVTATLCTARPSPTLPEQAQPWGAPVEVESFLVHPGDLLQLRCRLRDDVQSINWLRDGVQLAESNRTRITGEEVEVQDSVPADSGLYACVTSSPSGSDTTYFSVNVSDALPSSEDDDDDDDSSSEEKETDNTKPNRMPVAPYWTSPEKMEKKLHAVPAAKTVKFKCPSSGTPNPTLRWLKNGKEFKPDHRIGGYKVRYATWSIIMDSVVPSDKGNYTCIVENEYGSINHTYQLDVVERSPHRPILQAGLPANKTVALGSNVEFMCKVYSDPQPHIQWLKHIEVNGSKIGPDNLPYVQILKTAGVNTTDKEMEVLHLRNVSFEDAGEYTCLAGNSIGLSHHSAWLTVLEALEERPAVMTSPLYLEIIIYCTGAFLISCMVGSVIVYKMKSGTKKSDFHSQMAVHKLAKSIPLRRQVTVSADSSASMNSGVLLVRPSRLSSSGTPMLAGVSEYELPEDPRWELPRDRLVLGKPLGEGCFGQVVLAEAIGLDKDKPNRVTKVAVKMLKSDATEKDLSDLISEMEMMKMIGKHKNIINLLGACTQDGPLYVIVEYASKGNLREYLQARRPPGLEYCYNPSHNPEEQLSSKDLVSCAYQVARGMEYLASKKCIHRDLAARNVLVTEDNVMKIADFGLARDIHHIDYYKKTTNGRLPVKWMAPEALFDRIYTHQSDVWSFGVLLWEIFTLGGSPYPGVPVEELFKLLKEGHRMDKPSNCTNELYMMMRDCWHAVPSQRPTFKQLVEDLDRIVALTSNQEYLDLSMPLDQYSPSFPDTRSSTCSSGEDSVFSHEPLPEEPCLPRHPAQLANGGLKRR
# Method in brief: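 Recombinant kinases (PDGFr-β, FGFr-1, c-Src), enzyme inhibition IC50. Mean of at least two separate determinations, each done in triplicate; replicate values typically varied under 30%.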
# HT-29 [17] = test: Difference in days for treated (T) and control (C) HT-29 cell tumors to reach 750 mg in mice at […] peroral dose, days 15-29 administration; format: functional, Mus musculus; details: route oral
# HT-29 [18] = test: Weight change of HT-29 cell tumors in mice at […] peroral dose, days 15-29 administration; format: functional, organism-based; design: dose 8.3 mg/kg; details: Mus musculus
# MCF7 [19] = test: Ratio of treated and control MCF-7 tumor mass in mice at 5 mg/kg peroral dose, days 1-15 administration; format: functional, Mus musculus; details: route oral; method in brief: as §1
# MCF7 [20] = test: Difference in days for treated (T) and control (C) MCF-7 cell tumors to reach 750 mg in mice at 5 mg/kg peroral dose, days 1-15 administration; format: functional, Mus musculus; details: route oral; method in brief: as §2
# MCF7 [21] = test: Net reduction in tumor burden between first and last treatments of MCF-7 cells in mice at 5 mg/kg peroral dose, days 1-15 administration; format: functional, Mus musculus; details: route oral; method in brief: as §3
# MCF7 [22] = test: Weight change for MCF-7 cell tumors in mice at 5 mg/kg peroral dose, days 1-15 administration; format: functional, organism-based; design: dose 5 mg/kg; details: Mus musculus; method in brief: as §4
# SK-OV-3 [23] = test: Difference in days for treated (T) and control (C) SKOV-3 cell tumors to reach 750 mg in mice at […] peroral dose, days 15-29 administration; format: functional; details: route oral
# SK-OV-3 [24] = test: Ratio of treated and control SKOV-3 cell tumor mass in mice at […] peroral dose, days 15-29 administration; format: functional; details: route oral
# SK-OV-3 [25] = test: Weight change of SK-OV-3 cell tumors in mice at […] peroral dose, days 15-29 administration; format: functional, organism-based; design: dose 8.9 mg/kg
# NIH3T3 [26] = test: Growth of NIH3T3 cell colonies in soft agar with continuous treatment; format: functional, cell-based; details: Mus musculus
# Method in brief: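 Soft agar cloning used PDGF-B-transfected NIH3T3 (NIH3T3/PDGF) cells. Cells were exposed 3 days to a concentration series, then plated in soft agar with the matching compound concentration kept present. Colonies were stained and counted after two weeks. IC50; mean of two experiments, each in duplicate.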
# NIH3T3 [27] = test: Growth of NIH3T3 cell colonies in soft agar with discontinued treatment; format: functional, cell-based; details: Mus musculus
# Method in brief: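 PDGF-B-transfected NIH3T3 (NIH3T3/PDGF) cells exposed 3 days to a concentration series, washed free of inhibitor, plated in drug-free soft agar; colonies stained and counted after two weeks. IC50; mean of two experiments, each in duplicate.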
# NIH3T3 [28] = test: Inhibition of NIH3T3 proliferation by sulforhodamine B assay; format: functional, cell-based, Mus musculus; details: Mus musculus, NIH3T3
# [29] = target: Platelet-derived growth factor receptor (Mus musculus, UniProt P05622+P26618); test: Inhibition of PDGF-induced autophosphorylation of PDGF-R in NIH3T3 cells
# [30] = target: Platelet-derived growth factor receptor beta (Mus musculus, UniProt P05622); test: Inhibitory concentration was evaluated against Platelet-derived growth factor receptor beta (PDGFr) tyrosine kinase
# Platelet-derived growth factor receptor beta, sequence (P05622 whole entry): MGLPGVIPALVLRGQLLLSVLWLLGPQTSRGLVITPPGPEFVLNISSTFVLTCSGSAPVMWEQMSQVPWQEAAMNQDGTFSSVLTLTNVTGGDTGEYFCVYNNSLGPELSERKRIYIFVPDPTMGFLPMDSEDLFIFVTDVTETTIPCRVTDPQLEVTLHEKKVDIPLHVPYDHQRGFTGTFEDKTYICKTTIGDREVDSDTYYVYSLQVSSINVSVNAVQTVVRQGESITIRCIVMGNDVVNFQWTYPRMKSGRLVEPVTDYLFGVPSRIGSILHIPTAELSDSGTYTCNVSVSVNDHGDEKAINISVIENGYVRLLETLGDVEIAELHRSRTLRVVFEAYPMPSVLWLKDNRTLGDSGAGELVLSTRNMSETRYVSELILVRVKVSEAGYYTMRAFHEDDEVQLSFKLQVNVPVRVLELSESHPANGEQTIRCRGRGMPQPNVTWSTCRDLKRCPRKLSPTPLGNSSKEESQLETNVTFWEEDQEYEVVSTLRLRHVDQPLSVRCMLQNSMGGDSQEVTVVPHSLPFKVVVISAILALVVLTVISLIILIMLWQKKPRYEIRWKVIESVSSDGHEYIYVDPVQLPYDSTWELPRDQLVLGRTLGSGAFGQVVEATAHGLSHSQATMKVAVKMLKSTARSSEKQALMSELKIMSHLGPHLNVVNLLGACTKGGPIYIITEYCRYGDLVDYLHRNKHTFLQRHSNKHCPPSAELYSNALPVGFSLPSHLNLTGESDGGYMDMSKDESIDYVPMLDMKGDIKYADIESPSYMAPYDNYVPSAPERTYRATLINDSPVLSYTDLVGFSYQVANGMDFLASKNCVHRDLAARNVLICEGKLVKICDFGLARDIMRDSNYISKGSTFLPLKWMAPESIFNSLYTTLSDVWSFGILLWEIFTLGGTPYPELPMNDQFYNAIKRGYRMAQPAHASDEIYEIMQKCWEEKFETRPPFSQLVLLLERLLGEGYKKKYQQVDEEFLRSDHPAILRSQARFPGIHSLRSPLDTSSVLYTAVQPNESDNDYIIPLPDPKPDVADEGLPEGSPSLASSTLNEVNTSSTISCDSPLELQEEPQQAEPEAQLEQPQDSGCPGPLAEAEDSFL
# Mus musculus [31] = test: Ratio of treated and control PDGF-transfected mouse fibroblast tumor mass in mice at 12 mg/kg peroral dose, days 1-15 administration; format: functional; details: route oral; method in brief: as §1
# Mus musculus [32] = test: Difference in days for treated (T) and control (C) PDGF-transfected mouse fibroblast tumors to reach 750 mg in mice at 12 mg/kg peroral dose, days 1-15 administration; format: functional; details: route oral; method in brief: as §2
# Mus musculus [33] = test: Net reduction in tumor burden between the first and last treatments of PDGF-transfected fibroblast cells in mice at 12 mg/kg peroral dose, days 1-15 administration; format: functional; details: route oral; method in brief: as §3
# [34] = target: Proto-oncogene tyrosine-protein kinase Src (Gallus gallus, UniProt P00523); test: Inhibition of avian c-Src tyrosine kinase
# Mus musculus [35] = test: Weight change in PDGF-transfected mouse fibroblasts in mice at 12 mg/kg peroral dose, days 1-15 administration; format: functional; details: route oral; method in brief: as §4
# COLO 205 [36] = test: Net reduction in tumor burden between first and last treatments of COLO 205 cell tumors in mice at […] peroral dose, days 9-23 administration; format: functional, Mus musculus; details: route oral
# [37] = target: T1, Fibroblast growth factor receptor 1; test: Inhibitory concentration evaluated against fibroblast growth factor receptor 1.
# [38] = target: Epidermal growth factor receptor (Homo sapiens, UniProt P00533); test: Inhibitory concentration was evaluated against epidermal growth factor receptor (EGFr) tyrosine kinase
# Epidermal growth factor receptor, sequence (P00533 whole entry): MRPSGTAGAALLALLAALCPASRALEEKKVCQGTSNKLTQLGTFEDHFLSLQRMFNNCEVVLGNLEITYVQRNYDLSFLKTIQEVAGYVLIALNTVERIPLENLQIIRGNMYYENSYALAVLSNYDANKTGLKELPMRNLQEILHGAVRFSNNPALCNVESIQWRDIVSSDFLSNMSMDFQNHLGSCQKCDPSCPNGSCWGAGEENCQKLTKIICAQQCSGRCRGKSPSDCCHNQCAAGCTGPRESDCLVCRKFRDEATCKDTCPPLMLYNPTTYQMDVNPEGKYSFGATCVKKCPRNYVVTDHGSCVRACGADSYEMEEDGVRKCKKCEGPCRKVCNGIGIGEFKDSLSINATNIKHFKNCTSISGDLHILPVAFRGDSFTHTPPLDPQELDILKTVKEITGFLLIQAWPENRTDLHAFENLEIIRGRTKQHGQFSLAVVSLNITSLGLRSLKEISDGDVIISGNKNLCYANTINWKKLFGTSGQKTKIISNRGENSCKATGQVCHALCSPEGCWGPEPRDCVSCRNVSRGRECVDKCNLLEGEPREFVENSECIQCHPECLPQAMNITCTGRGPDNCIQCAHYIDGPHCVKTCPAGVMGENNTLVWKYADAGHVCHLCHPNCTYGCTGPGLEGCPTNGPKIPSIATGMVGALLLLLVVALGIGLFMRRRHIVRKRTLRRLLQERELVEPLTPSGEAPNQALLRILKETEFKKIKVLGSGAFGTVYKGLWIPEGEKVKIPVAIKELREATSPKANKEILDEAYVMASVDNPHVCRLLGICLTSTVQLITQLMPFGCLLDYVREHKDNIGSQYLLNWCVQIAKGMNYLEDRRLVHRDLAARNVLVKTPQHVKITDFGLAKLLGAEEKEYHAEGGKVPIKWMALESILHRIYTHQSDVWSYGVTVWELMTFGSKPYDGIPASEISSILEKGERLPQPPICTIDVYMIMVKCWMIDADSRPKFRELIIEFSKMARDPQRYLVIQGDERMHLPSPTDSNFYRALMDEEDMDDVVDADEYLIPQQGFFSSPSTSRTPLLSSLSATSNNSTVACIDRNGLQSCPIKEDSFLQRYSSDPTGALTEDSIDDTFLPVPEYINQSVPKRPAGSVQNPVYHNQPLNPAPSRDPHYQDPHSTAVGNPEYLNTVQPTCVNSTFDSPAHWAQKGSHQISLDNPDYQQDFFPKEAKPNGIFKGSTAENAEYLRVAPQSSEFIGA
smiles,measurement,setting,value
CCN(CC)CCOc1ccc(Nc2ncc3cc(-c4c(Cl)cccc4Cl)c(=O)n(CC)c3n2)cc1,Ratio,A-431 [1],96%
same,T-C,A-431 [2],3.3 days
same,Net cell kill,A-431 [3],-0.6 log10
same,Weight change,A-431 [4],-2.7 g
same,Net cell kill,C6 [5],-0.9 log10
same,Weight change,C6 [6],-1.2 g
same,pIC50,C6 [7],6.40
same,pIC50,C6 [8],6.92
same,pIC50,C6 [9],6.46
same,IC50,[10],1 nM
same,Ratio,C6 [11],56%
same,T-C,C6 [12],3 days
same,Ratio,COLO 205 [13],57%
same,T-C,COLO 205 [14],10.3 days
same,Weight change,COLO 205 [15],Weight gain
same,pIC50,[16],7.52
same,T-C,HT-29 [17],-4.8 days
same,Weight change,HT-29 [18],Weight gain
same,Ratio,MCF7 [19],51%
same,T-C,MCF7 [20],18.3 days
same,Net cell kill,MCF7 [21],0.2 log10
same,Weight change,MCF7 [22],Weight gain
same,T-C,SK-OV-3 [23],-0.8 days
same,Ratio,SK-OV-3 [24],106%
same,Weight change,SK-OV-3 [25],Weight gain
same,pIC50,NIH3T3 [26],8.82
same,pIC50,NIH3T3 [27],7.77
same,pIC50,NIH3T3 [28],6.39
same,pIC50,[29],8.77
same,pIC50,[30],6.82
same,Ratio,Mus musculus [31],13%
same,T-C,Mus musculus [32],5.9 days
same,Net cell kill,Mus musculus [33],-1.2 log10
same,pIC50,[34],7.77
same,Weight change,Mus musculus [35],-2.6 g
same,Net cell kill,COLO 205 [36],-0.2 log10
Cn1c(=O)c(-c2c(Cl)cccc2Cl)cc2cnc(NC3CCCCC3)nc21,pIC50,[37],5.17
same,pIC50,[38],< 4.30
same,pIC50,[30],4.90
same,pIC50,[34],5.80
COc1cc(Nc2ncc3cc(-c4c(Cl)cccc4Cl)c(=O)n(C)c3n2)cc(OC)c1,pIC50,[37],6.37
same,pIC50,[38],6.48
same,pIC50,[30],5.77
same,pIC50,[34],7.70
Cn1c(=O)c(-c2c(Cl)cccc2Cl)cc2cnc(NCc3cccnc3)nc21,pIC50,[37],5.50
same,pIC50,[38],< 5.30
same,pIC50,[30],5.18
same,pIC50,[34],5.49
CNc1ncc2cc(-c3c(Cl)cccc3Cl)c(=O)n(C)c2n1,pIC50,[37],5.60
same,pIC50,[38],5.12
same,pIC50,[30],5.21
same,pIC50,[34],6.12
CCn1c(=O)c(-c2c(Cl)cccc2Cl)cc2cnc(Nc3ccccc3)nc21,pIC50,[37],6.68
same,pIC50,[38],6.70
same,pIC50,[30],6.10
same,pIC50,[34],7.28
CCNc1ncc2cc(-c3c(Cl)cccc3Cl)c(=O)n(C)c2n1,pIC50,[37],6.02
same,pIC50,[38],5.35
same,pIC50,[30],5.40
same,pIC50,[34],6.23
Cn1c(=O)c(-c2c(Cl)cccc2Cl)cc2cnc(Nc3ccncc3)nc21,pIC50,C6 [7],5.16
same,pIC50,C6 [8],6.40
same,pIC50,C6 [9],5.96
same,IC50,[10],680 nM
same,pIC50,[37],6.72
same,pIC50,[38],6.04
same,pIC50,NIH3T3 [26],6.51
same,pIC50,NIH3T3 [27],6.46
same,pIC50,NIH3T3 [28],6.98
same,pIC50,[30],7.00
same,pIC50,[34],8.00
CC(C)Nc1ncc2cc(-c3c(Cl)cccc3Cl)c(=O)n(C)c2n1,pIC50,[37],6.15
same,pIC50,[38],< 5.30
same,pIC50,[30],5.49
same,pIC50,[34],5.80
Cn1c(=O)c(-c2c(Cl)cccc2Cl)cc2cnc(Nc3cccc(Br)c3)nc21,pIC50,[37],5.62
same,pIC50,[38],6.17
same,pIC50,[30],5.51
same,pIC50,[34],7.22
